Experimental data published in article PMC9926436 (Doklady. Biochemistry and Biophysics, 2023).
pEC50: −log10 of the molar value.

How the values were obtained:
[1] = system: human cytomegalovirus (HCMV), strain Davis; format: cell-based; details: Human betaherpesvirus 5, HEL, read-out: Antiviral activity, EC50, Davis
Summary of the method: (§1)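 HEL (human embryonic lung) cell cultures infected with HCMV strain AD-169 or Davis. Antiviral activity scored as inhibition of virus-induced cytopathic effect or of plaque formation.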

[2] = system: HCMV (strains AD-169 and Davis); assay: Anti-HCMV activity in HEL cells, text statements not split by strain; format: cell-based, human cytomegalovirus; details: qualitative statement
Summary of the method: as §1

[3] = Cytostatic activity, cell growth; format: cell-based; details: human, human embryonic lung (HEL) cells
Summary of the method: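 Cytostatic assay in HEL cells. Value is the cytotoxic concentration needed to reduce cell growth by 50%.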

Row | pEC50 [1] | SMILES | Anti-HCMV activity in words [2] | CC50 [3] [µM]
1 | 4.35 | O=c1ccn(Cc2cccc3ccccc23)c(=O)n1CCCCCOc1ccc(Br)cc1 [Compound 27, 3-[5-(4-Bromophenoxy)pentyl]-1-(naphthalen-1-ylmethyl)uracil] | more than one order of magnitude less active | 
2 | 5.83 | Nc1ccn(C[C@@H](CO)OCP(=O)(O)O)c(=O)n1 [Cidofovir, cidofovir] |  | > 300
3 | < 4.00 | O=c1c2ccccc2n(CCCCCOc2ccc(Br)cc2)c(=O)n1Cc1cccc2ccccc12 [Compound 24, 1-[5-(4-bromophenoxy)pentyl]-3-(naphthalen-1-ylmethyl)quinazolin-2,4(1H,3H)-dione] | inactive | 
4 | 5.04 | Nc1nc(O)c2ncn(COC(CO)CO)c2n1 [Ganciclovir, ganciclovir] |  | > 350
